{
  "source": "ChEMBL document CHEMBL1151981",
  "about": "“Bioactive pyridine-N-oxide disulfides from Allium stipitatum” (J Nat Prod, 2009)",
  "key": {"[1]": {"test_system": "Mycolicibacterium fortuitum", "assay": "Antibacterial activity against Mycobacterium fortuitum after 72 hrs", "type": "functional", "in_short": "(§1)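 Fast-growing mycobacteria obtained from NCTC; cultures grown on Columbia blood agar with 7% defibrinated horse blood at 37 °C for 72 h before MIC determination. Ethambutol and isoniazid served as positive controls.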"}, "[2]": {"test_system": "Mycolicibacterium smegmatis", "assay": "Antibacterial activity against Mycobacterium smegmatis after 72 hrs", "type": "functional", "in_short": "as §1"}, "[3]": {"test_system": "Mycolicibacterium phlei", "assay": "Antibacterial activity against Mycobacterium phlei after 72 hrs", "type": "functional", "in_short": "as §1"}, "[4]": {"test_system": "Staphylococcus aureus", "assay": "Antibacterial activity against Staphylococcus aureus SA1199B overexpressing NorA efflux pump after 72 hrs", "type": "functional"}, "[5]": {"test_system": "Staphylococcus aureus", "assay": "Antibacterial activity against tetracycline-effluxing Staphylococcus aureus XU212 after 72 hrs", "type": "functional", "conditions": "XU212, 72 h", "in_short": "(§2)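 S. aureus strains tested in a MIC assay; norfloxacin and oxacillin used as positive controls.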"}, "[6]": {"test_system": "Staphylococcus aureus", "assay": "Antibacterial activity against Staphylococcus aureus EMRSA15 after 72 hrs", "type": "functional", "conditions": "EMRSA15, 72 h", "in_short": "as §2"}, "[7]": {"test_system": "Mycobacterium tuberculosis", "assay": "Effect on trxB2 RNA expression in Mycobacterium tuberculosis H37Rv ATCC 27294 at 2 to 10 ug/ml after 6 hrs by microarray analysis", "type": "functional, organism-based", "in_short": "(§3)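 H37Rv grown in 7H9 with 0.2% glycerol, 0.5% BSA fraction V, 0.05% Tween 80, 0.08% NaCl and 0.2% glucose to OD650 0.3. Treated with 2, 5 or 10 µg/mL compound, or matching DMSO, for 6 h. RNA isolated, labelled cDNA hybridised to microarrays. Predictive genes found by class prediction analysis.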"}, "[8]": {"test_system": "Mycobacterium tuberculosis", "assay": "Effect on trxC RNA expression in Mycobacterium tuberculosis H37Rv ATCC 27294 at 2 to 10 ug/ml after 6 hrs by microarray analysis", "type": "functional, organism-based", "in_short": "as §3"}, "[9]": {"test_system": "Mycobacterium tuberculosis", "assay": "Upregulation of clpB RNA expression in Mycobacterium tuberculosis H37Rv ATCC 27294 at 2 to 10 ug/ml after 6 hrs by microarray analysis", "type": "functional, organism-based", "in_short": "as §3"}, "[10]": {"test_system": "Mycobacterium tuberculosis", "assay": "Upregulation of sigH RNA expression in Mycobacterium tuberculosis H37Rv ATCC 27294 at 2 to 10 ug/ml after 6 hrs by microarray analysis", "type": "functional, organism-based", "in_short": "as §3"}, "[11]": {"test_system": "Mycobacterium tuberculosis", "assay": "Upregulation of dnaJ RNA expression in Mycobacterium tuberculosis H37Rv ATCC 27294 at 2 to 10 ug/ml after 6 hrs by microarray analysis", "type": "functional, organism-based", "in_short": "as §3"}, "[12]": {"test_system": "Mycobacterium tuberculosis", "assay": "Upregulation of dnaK RNA expression in Mycobacterium tuberculosis H37Rv ATCC 27294 at 2 to 10 ug/ml after 6 hrs by microarray analysis", "type": "functional, organism-based", "in_short": "as §3"}, "[13]": {"test_system": "Mycobacterium tuberculosis", "assay": "Upregulation of hsp RNA expression in Mycobacterium tuberculosis H37Rv ATCC 27294 at 2 to 10 ug/ml after 6 hrs by microarray analysis", "type": "functional, organism-based", "in_short": "as §3"}, "[14]": {"test_system": "Mycobacterium tuberculosis", "assay": "Upregulation of Rv0331 RNA expression in Mycobacterium tuberculosis H37Rv ATCC 27294 at 2 to 10 ug/ml after 6 hrs by microarray analysis", "type": "functional, organism-based", "in_short": "as §3"}, "[15]": {"test_system": "Mycobacterium tuberculosis", "assay": "Upregulation of Rv3463 RNA expression in Mycobacterium tuberculosis H37Rv ATCC 27294 at 2 to 10 ug/ml after 6 hrs by microarray analysis", "type": "functional, organism-based", "in_short": "as §3"}, "[16]": {"test_system": "Mycobacterium tuberculosis", "assay": "Upregulation of Rv3054c RNA expression in Mycobacterium tuberculosis H37Rv ATCC 27294 at 2 to 10 ug/ml after 6 hrs by microarray analysis", "type": "functional, organism-based", "in_short": "as §3"}, "[17]": {"test_system": "Mycobacterium tuberculosis", "assay": "Upregulation of Rv1334 RNA expression in Mycobacterium tuberculosis H37Rv ATCC 27294 at 2 to 10 ug/ml after 6 hrs by microarray analysis", "type": "functional, organism-based", "in_short": "as §3"}, "[18]": {"test_system": "Mycobacterium tuberculosis", "assay": "Upregulation of Rv1335 RNA expression in Mycobacterium tuberculosis H37Rv ATCC 27294 at 2 to 10 ug/ml after 6 hrs by microarray analysis", "type": "functional, organism-based", "in_short": "as §3"}, "[19]": {"test_system": "Mycolicibacterium smegmatis", "assay": "Antibacterial activity against Mycobacterium smegmatis mc2 2700 after 72 hrs", "type": "functional", "conditions": "mc2 2700, 72 h"}, "[20]": {"test_system": "Mycobacterium tuberculosis", "assay": "Antibacterial activity against Mycobacterium tuberculosis H37Rv ATCC 27294 assessed as decrease in viable bacterial counts at 0.01 to 5 ug/ml after 14 days by spot-culture growth inhibition assay", "type": "functional, organism-based", "in_short": "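Mid-exponential cultures (BCG rotated in 7H9/ADC/Tween 80; H37Rv standing in 7H9/OADC/Tween 80) diluted to 10³ cells/mL. 5 µL spotted onto 7H10 agar with 10% OADC containing compound at 0.01, 0.1, 0.5, 1 and 5 µg/mL. Incubated at 37 °C for 14 days. MIC taken as lowest concentration with no growth; no-compound well as growth control.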"}, "[21]": {"test_system": "MCF7", "assay": "Cytotoxicity against human MCF7 cells after 96 hrs by sulforhodamine B assay", "type": "functional, cell-based", "conditions": "MCF7, 96 h", "in_short": "(§4)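 SRB assay. Cells seeded at 4000/well in DMEM and allowed to attach overnight at 37 °C, 5% CO2. Exposed in quadruplicate to freshly made compound, 0.1–25 µM, for 96 h. Fixed with ice-cold 10% TCA for 30 min, stained with 0.4% SRB in 1% acetic acid for 15 min. Absorbance read at 540 nm as % of untreated control; IC50 derived from means.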"}, "[22]": {"test_system": "A549", "assay": "Cytotoxicity against human A549 cells after 96 hrs by sulforhodamine B assay", "type": "functional, cell-based", "conditions": "A549, 96 h", "in_short": "as §4"}, "[23]": {"assay": "Cytotoxicity against human WI38 cells after 96 hrs by sulforhodamine B assay", "type": "cell-based", "conditions": "WI-38, 96 h", "in_short": "as §4"}},
  "note": "Calls of active or inactive are those of the source. The calls are words filed in the database; no cut-off is given here.",
  "data": [
    {"smiles": "CSSc1ncccn1", "values": [
      {"measurement": "MIC", "setting": "[1]", "result": 8, "unit": "µg/mL"},
      {"measurement": "MIC", "setting": "[2]", "result": 8, "unit": "µg/mL"},
      {"measurement": "MIC", "setting": "[3]", "result": 16, "unit": "µg/mL"},
      {"measurement": "MIC", "setting": "[4]", "result": 2, "unit": "µg/mL"},
      {"measurement": "MIC", "setting": "[5]", "result": 4, "unit": "µg/mL"},
      {"measurement": "MIC", "setting": "[6]", "result": 2, "unit": "µg/mL"}
    ]},
    {"smiles": "[O-][n+]1ccccc1SSc1cccc[n+]1[O-]", "note": "[DIPYRITHIONE]", "values": [
      {"measurement": "MIC", "setting": "[1]", "result": 16, "unit": "µg/mL"},
      {"measurement": "MIC", "setting": "[2]", "result": 16, "unit": "µg/mL"},
      {"measurement": "MIC", "setting": "[3]", "result": 16, "unit": "µg/mL"},
      {"measurement": "MIC", "setting": "[4]", "result": 1, "unit": "µg/mL"},
      {"measurement": "MIC", "setting": "[5]", "result": 1, "unit": "µg/mL"},
      {"measurement": "MIC", "setting": "[6]", "result": 0.5, "unit": "µg/mL"}
    ]},
    {"smiles": "CSSc1ccccc1", "values": [
      {"measurement": "MIC", "setting": "[1]", "result": "> 128", "unit": "µg/mL"},
      {"measurement": "MIC", "setting": "[2]", "result": 64, "unit": "µg/mL"},
      {"measurement": "MIC", "setting": "[3]", "result": "> 128", "unit": "µg/mL"},
      {"measurement": "MIC", "setting": "[4]", "result": 128, "unit": "µg/mL"},
      {"measurement": "MIC", "setting": "[5]", "result": "> 128", "unit": "µg/mL"},
      {"measurement": "MIC", "setting": "[6]", "result": "> 128", "unit": "µg/mL"}
    ]},
    {"smiles": "Oc1cccc2cccnc12", "values": [
      {"measurement": "Activity", "setting": "[7]", "result": "Active"},
      {"measurement": "Activity", "setting": "[8]", "result": "Active"},
      {"measurement": "Activity", "setting": "[9]", "result": "Active"},
      {"measurement": "Activity", "setting": "[10]", "result": "Active"},
      {"measurement": "Activity", "setting": "[11]", "result": "Active"},
      {"measurement": "Activity", "setting": "[12]", "result": "Active"},
      {"measurement": "Activity", "setting": "[13]", "result": "Active"},
      {"measurement": "Activity", "setting": "[14]", "result": "Active"},
      {"measurement": "Activity", "setting": "[15]", "result": "Active"},
      {"measurement": "Activity", "setting": "[16]", "result": "Active"},
      {"measurement": "Activity", "setting": "[17]", "result": "Active"},
      {"measurement": "Activity", "setting": "[18]", "result": "Active"}
    ]},
    {"smiles": "CC1=CC(=O)c2ccccc2C1=O", "values": [
      {"measurement": "Activity", "setting": "[7]", "result": "Active"},
      {"measurement": "Activity", "setting": "[8]", "result": "Active"},
      {"measurement": "Activity", "setting": "[9]", "result": "Active"},
      {"measurement": "Activity", "setting": "[10]", "result": "Active"},
      {"measurement": "Activity", "setting": "[11]", "result": "Active"},
      {"measurement": "Activity", "setting": "[12]", "result": "Active"},
      {"measurement": "Activity", "setting": "[13]", "result": "Active"},
      {"measurement": "Activity", "setting": "[14]", "result": "Active"},
      {"measurement": "Activity", "setting": "[15]", "result": "Active"},
      {"measurement": "Activity", "setting": "[16]", "result": "Active"},
      {"measurement": "Activity", "setting": "[17]", "result": "Active"},
      {"measurement": "Activity", "setting": "[18]", "result": "Active"}
    ]},
    {"smiles": "CC[C@@H](CO)NCCN[C@@H](CC)CO", "note": "[ETHAMBUTOL]", "values": [
      {"measurement": "MIC", "setting": "[1]", "result": 2, "unit": "µg/mL"},
      {"measurement": "MIC", "setting": "[2]", "result": 32, "unit": "µg/mL"},
      {"measurement": "MIC", "setting": "[3]", "result": 2, "unit": "µg/mL"}
    ]},
    {"smiles": "CSCSSc1cccc[n+]1[O-]", "values": [
      {"measurement": "MIC", "setting": "[1]", "result": 8, "unit": "µg/mL"},
      {"measurement": "MIC", "setting": "[2]", "result": 4, "unit": "µg/mL"},
      {"measurement": "MIC", "setting": "[19]", "result": 4, "unit": "µg/mL"},
      {"measurement": "MIC", "setting": "[3]", "result": 2, "unit": "µg/mL"},
      {"measurement": "MIC", "setting": "[4]", "result": 1, "unit": "µg/mL"},
      {"measurement": "MIC", "setting": "[5]", "result": 1, "unit": "µg/mL"},
      {"measurement": "MIC", "setting": "[6]", "result": 0.5, "unit": "µg/mL"},
      {"measurement": "Activity", "setting": "[20]", "result": "Active"},
      {"measurement": "IC50", "setting": "[21]", "result": 390, "unit": "nM"},
      {"measurement": "IC50", "setting": "[22]", "result": 780, "unit": "nM"},
      {"measurement": "IC50", "setting": "[23]", "result": 890, "unit": "nM"}
    ]}
  ]
}
